Consider four molecules from ChEMBL document CHEMBL2417545, “6-methoxy-7-benzofuranoxy and 6-methoxy-7-indolyloxy analogues of 2-[2-(2,6-Dimethoxyphenoxy)ethyl]aminomethyl-1,4-benzodioxane (WB4101):1 discovery of a potent and selective α1D-adrenoceptor antagonist” (J Med Chem, 2013).

SMILES strings stand for the structures.

Assay [1] is filed under the species Rattus norvegicus. Description: Selectivity ratio of Ki for alpha-1D adrenoreceptor in Sprague-Dawley rat thoracic aorta to Ki for alpha-1B adrenoreceptor in Sprague-Dawley rat spleen. In kind it is tissue-based.
For assay [2], the target named is T1, 5-hydroxytryptamine receptor 1A (Rattus norvegicus, UniProt P19327).
T1 sequence (P19327 whole entry): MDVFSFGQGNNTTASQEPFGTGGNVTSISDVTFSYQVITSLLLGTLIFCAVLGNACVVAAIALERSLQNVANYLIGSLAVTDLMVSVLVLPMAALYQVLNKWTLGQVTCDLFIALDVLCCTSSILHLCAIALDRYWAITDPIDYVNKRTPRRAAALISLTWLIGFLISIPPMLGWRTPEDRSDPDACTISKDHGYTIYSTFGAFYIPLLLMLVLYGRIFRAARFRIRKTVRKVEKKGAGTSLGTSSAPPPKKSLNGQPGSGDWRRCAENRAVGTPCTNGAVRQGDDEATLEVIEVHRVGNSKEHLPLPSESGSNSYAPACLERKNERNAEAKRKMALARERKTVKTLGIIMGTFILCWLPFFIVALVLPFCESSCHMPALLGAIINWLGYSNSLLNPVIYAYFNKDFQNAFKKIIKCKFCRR
Briefly: Displacement of [3H]-8-OHDPAT from 5-HT1A receptor in rat hippocampal membranes after 30 mins. In kind it is cell membranes, Hippocampus, Membrane.

Assay [3] concerns the target T2, Alpha-1A adrenergic receptor (Rattus norvegicus, UniProt P43140).
T2 sequence (P43140 whole entry): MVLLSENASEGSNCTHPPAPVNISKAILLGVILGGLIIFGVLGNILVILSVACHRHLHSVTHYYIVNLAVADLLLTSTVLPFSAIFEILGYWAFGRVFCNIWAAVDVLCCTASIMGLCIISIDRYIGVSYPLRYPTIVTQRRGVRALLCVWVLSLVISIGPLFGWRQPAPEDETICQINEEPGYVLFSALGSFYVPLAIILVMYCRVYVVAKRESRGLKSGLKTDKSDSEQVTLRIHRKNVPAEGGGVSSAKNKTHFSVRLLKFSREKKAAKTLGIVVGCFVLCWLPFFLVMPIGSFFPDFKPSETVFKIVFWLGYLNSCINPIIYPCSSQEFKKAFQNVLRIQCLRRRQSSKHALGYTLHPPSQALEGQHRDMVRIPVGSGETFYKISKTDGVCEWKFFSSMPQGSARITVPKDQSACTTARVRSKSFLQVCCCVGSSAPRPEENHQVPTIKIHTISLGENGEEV
Description: Antagonist activity at alpha-1A adrenoreceptor in Sprague-Dawley rat prostatic vas deferens assessed as inhibition of noradrenaline-induced tissue contraction after 30 mins by Schild plot analysis. The following applies: read-out: pA2 (converted). In short, it runs like this:
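Cumulative isotonic (−)-noradrenaline curves were run at 30 min intervals, the first discarded and the second taken as control, then a third after 30 min with antagonist. pA₂ from Schild plot, at least three antagonist concentrations, each tested 3−5 times.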

Assay [4] addresses T3, Alpha-1A adrenergic receptor (Homo sapiens, UniProt P35348).
T3 sequence (P35348 whole entry): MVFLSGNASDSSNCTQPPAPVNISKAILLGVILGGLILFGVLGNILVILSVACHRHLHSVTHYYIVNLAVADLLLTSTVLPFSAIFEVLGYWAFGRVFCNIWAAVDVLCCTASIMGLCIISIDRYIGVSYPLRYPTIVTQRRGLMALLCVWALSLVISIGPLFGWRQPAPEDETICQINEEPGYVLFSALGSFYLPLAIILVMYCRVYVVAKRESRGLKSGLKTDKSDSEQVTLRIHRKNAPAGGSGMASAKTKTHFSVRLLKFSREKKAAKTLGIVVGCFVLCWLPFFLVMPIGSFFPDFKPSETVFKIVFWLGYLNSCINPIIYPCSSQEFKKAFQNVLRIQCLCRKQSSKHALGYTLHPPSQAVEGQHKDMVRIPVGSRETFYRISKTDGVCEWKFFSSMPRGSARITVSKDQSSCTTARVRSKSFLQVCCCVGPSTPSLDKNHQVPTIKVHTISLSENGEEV
Briefly: Displacement of [3H]prazosin from human alpha-1A adrenoreceptor expressed in CHO cells after 30 mins. Type of assay: cell-based. Put shortly: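 Membranes from CHO cells expressing each α₁-AR subtype, incubated 30 min at 25 °C in 50 mM Tris HCl pH 7.7 with 10 μM pargyline and 0.1% ascorbic acid, plus 0.5 nM [³H]prazosin and varying test compound concentrations. Nonspecific binding was defined with 1 μM prazosin.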

The species named for assay [5] is Rattus norvegicus. Briefly: Selectivity ratio of Ki for alpha-1D adrenoreceptor in Sprague-Dawley rat thoracic aorta to Ki for alpha-1A adrenoreceptor in Sprague-Dawley rat prostatic vas deferens. In kind it is tissue-based.
The species named for assay [6] is Rattus norvegicus. Briefly: Selectivity ratio of Ki for alpha-1D adrenoreceptor in Sprague-Dawley rat thoracic aorta to Ki for alpha-1A adrenoreceptor in Sprague-Dawley rat prostate. Type of assay: tissue-based.

Take `COc1ccc2ccoc2c1OCCNC[C@H]1COc2ccccc2O1.Cl`: the results for the Ratio Ki in the assay listed under Rattus norvegicus [1] and in the assay listed under Rattus norvegicus [5] were 2 and 6, respectively. For the same molecule, the Ki in assay [2] was 2.57 nM; in assay [4], 0.49 nM. Besides, the Kb in assay [3] was 5.5 nM.

For `COc1ccc2cc[nH]c2c1OCCNC[C@H]1COc2ccccc2O1`, the Ki in assay [2] was 339 nM; in assay [4], 178 nM. Further, in assay [3], the Kb is 4.9 nM.

In the case of `COc1ccc2c(c1OCCNC[C@H]1COc3ccccc3O1)NCC2.Cl.Cl`, the Ki in assay [2] is 110 nM; in assay [4], 3.8 nM. Also, in assay [3], the Kb is 9.33 nM.

As to `COc1ccc2c(c1OCCNC[C@H]1COc3ccccc3O1)OCC2.Cl`, the Ratio Ki in the assay filed under Rattus norvegicus [1] was 12; in the assay filed under Rattus norvegicus [6] it was 50; in the assay filed under Rattus norvegicus [5] it was 129. Besides, the Ki is 46.8 nM in assay [2] and 2 nM in assay [4]. Besides, the Kb in assay [3] was 33.9 nM.
